# Results published in ChEMBL document CHEMBL4359813, “Synthesis and antimycobacterial activity of imidazo[1,2-b][1,2,4,5]tetrazines” (2019).
# Calls of active or inactive are those of the source. No cut-off for these calls is given here.
# Columns and labels:
# [1] = tested on: Mycolicibacterium smegmatis; experiment: Antimycobacterial activity against Mycobacterium smegmatis atR33 assessed as decrease in drug resistance development at 10 ug/disc after 2 to 3 days by paper disc method; format: functional, organism-based
# Method in brief: (§1)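 Mutant M. smegmatis strains were grown in Middlebrook 7H9/OADC/Tween/glycerol to OD600 1.2. Cultures were diluted 1:9:10 (culture:water:M290) and overlaid on M290 agar. Commercial or impregnated paper discs were applied and plates incubated 2–3 days at 37 °C. Inhibition halos were measured to 1 mm, run in triplicate, mean ± SD.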
# [2] = tested on: Mycolicibacterium smegmatis; experiment: Antimycobacterial activity against Mycobacterium smegmatis atR37 assessed as decrease in drug resistance development at 10 ug/disc after 2 to 3 days by paper disc method; format: functional, organism-based
# Method in brief: (§2)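 Drug-resistant M. smegmatis mc2 155 mutants, isolated on M290 agar with 3.5-4× MIC of compound and resistance re-confirmed, grown in Middlebrook 7H9 (OADC, 0.1% Tween-80, 0.4% glycerol) to OD600 1.2. Diluted 1:9:10 culture:water:M290 and poured as top layer on M290 agar. Impregnated paper discs applied; 37 °C for 2–3 days. Halos measured to nearest 1 mm; triplicates, mean ± SD versus control strain.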
# [3] = tested on: Mycolicibacterium smegmatis; experiment: Antimycobacterial activity against Mycobacterium smegmatis atR9 assessed as decrease in drug resistance development at 10 ug/disc after 2 to 3 days by paper disc method; format: functional, organism-based; method in brief: as §2
# [4] = tested on: Mycolicibacterium smegmatis; experiment: Antimycobacterial activity against Mycobacterium smegmatis atR10 assessed as decrease in drug resistance development at 10 ug/disc after 2 to 3 days by paper disc method; format: functional, organism-based; method in brief: as §1
# [5] = tested on: Mycolicibacterium smegmatis; experiment: Antimycobacterial activity against Mycobacterium smegmatis atR10 assessed as decrease in drug resistance development at 10 nmol/disc after 2 to 3 days by paper disc method; format: functional, organism-based; method in brief: as §1
# [6] = tested on: Mycolicibacterium smegmatis; experiment: Antimycobacterial activity against Mycobacterium smegmatis atR17 assessed as decrease in drug resistance at 10 nmol/disc after 2 to 3 days by paper disc method; format: functional, organism-based; method in brief: as §1
# [7] = tested on: Mycolicibacterium smegmatis MC2 155; experiment: Inhibition of STPK in Mycobacterium smegmatis MC2 155 expressing aminoglycoside phophotransferase-8 assessed as growth inhibition at 5 nmol/disk after 18 hrs in presence of kanamycin by paper disk method
# [8] = tested on: Mycobacterium tuberculosis; experiment: Antimycobacterial activity against Mycobacterium tuberculosis H37Rv in liquid medium; format: functional
# Method in brief: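 M. tuberculosis H37Rv; MIC determined in liquid medium on the automated Bactec MGIT 960 system.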
# [9] = tested on: Mycolicibacterium smegmatis; experiment: Antimycobacterial activity against Mycobacterium smegmatis MC2 155 in liquid medium after 48 hrs by two-fold serial dilution method; format: functional; conditions: MC2 155, 48 h
# Method in brief: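 M. smegmatis mc2 155 grown overnight in Lemco-Tw broth, diluted 1:200 in fresh broth. […] Top wells could carry 4% DMSO. Incubated 48 h at 37 °C with shaking at 250 rpm. MIC is the lowest concentration with no visible growth.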
# [10] = tested on: Mycolicibacterium smegmatis; experiment: Antimycobacterial activity against Mycobacterium smegmatis MC2 155 in solid medium by two-fold serial dilution method; format: functional
# Method in brief: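 M290 soybean-casein agar plates carried two-fold compound dilutions, 8–64 or 8–128 µg/ml, some with extra 20 or 25 µg/ml plates.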
# [11] = tested on: Mycolicibacterium smegmatis; experiment: Antimycobacterial activity against Mycobacterium smegmatis atR9 in liquid medium after 48 hrs by two-fold serial dilution method; format: functional; conditions: atR9, 48 h
# Method in brief: (§3)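 M. smegmatis resistant mutants were isolated on M290 agar containing 3.5-4× MIC of the test compound at 30°C and resistance was reconfirmed. MIC was then run in Lemco-Tw broth (Tween-80 0.05%). An overnight culture was diluted 1:200, and two-fold serial dilutions in DMSO were added. Plates were incubated at 37°C and 250 rpm for 48 h. MIC was read as the lowest concentration with no visible growth.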
# [12] = tested on: Mycolicibacterium smegmatis; experiment: Antimycobacterial activity against Mycobacterium smegmatis atR14 in liquid medium after 48 hrs by two-fold serial dilution method; format: functional; conditions: atR14, 48 h; method in brief: as §3
# [13] = tested on: Mycolicibacterium smegmatis; experiment: Antimycobacterial activity against Mycobacterium smegmatis atR17 in liquid medium after 48 hrs by two-fold serial dilution method; format: functional; conditions: atR17, 48 h; method in brief: as §3
# [14] = tested on: Mycolicibacterium smegmatis; experiment: Antimycobacterial activity against Mycobacterium smegmatis atR19 in liquid medium after 48 hrs by two-fold serial dilution method; format: functional; conditions: atR19, 48 h; method in brief: as §3
# [15] = tested on: Mycolicibacterium smegmatis; experiment: Antimycobacterial activity against Mycobacterium smegmatis atR1 in liquid medium after 48 hrs by two-fold serial dilution method; format: functional; conditions: atR1, 48 h; method in brief: as §3
# [16] = tested on: Mycolicibacterium smegmatis; experiment: Antimycobacterial activity against Mycobacterium smegmatis atR8 in liquid medium after 48 hrs by two-fold serial dilution method; format: functional; conditions: atR8, 48 h; method in brief: as §3
# [17] = tested on: Mycolicibacterium smegmatis; experiment: Antimycobacterial activity against Mycobacterium smegmatis atR10 in liquid medium after 48 hrs by two-fold serial dilution method; format: functional; conditions: atR10, 48 h; method in brief: as §3
# [18] = tested on: Mycolicibacterium smegmatis; experiment: Antimycobacterial activity against Mycobacterium smegmatis atR11 in liquid medium after 48 hrs by two-fold serial dilution method; format: functional; conditions: atR11, 48 h; method in brief: as §3
# [19] = tested on: Mycolicibacterium smegmatis; experiment: Antimycobacterial activity against Mycobacterium smegmatis atR33 in liquid medium after 48 hrs by two-fold serial dilution method; format: functional; conditions: atR33, 48 h; method in brief: as §3
# [20] = tested on: Mycolicibacterium smegmatis; experiment: Antimycobacterial activity against Mycobacterium smegmatis atR37 in liquid medium after 48 hrs by two-fold serial dilution method; format: functional; conditions: atR37, 48 h; method in brief: as §3
# [21] = tested on: Mycolicibacterium smegmatis; experiment: Antimycobacterial activity against Mycobacterium smegmatis atR40 in liquid medium after 48 hrs by two-fold serial dilution method; format: functional; conditions: atR40, 48 h; method in brief: as §3
# [22] = tested on: Mycolicibacterium smegmatis; experiment: Antimycobacterial activity against Mycobacterium smegmatis atR2 in liquid medium after 48 hrs by two-fold serial dilution method; format: functional; conditions: atR2, 48 h; method in brief: as §3
# [23] = tested on: Mycolicibacterium smegmatis; experiment: Antimycobacterial activity against Mycobacterium smegmatis atR1 assessed as decrease in drug resistance development at 40 nmol/disc after 2 to 3 days by paper disc method; format: functional, organism-based; method in brief: as §1
# [24] = tested on: Mycolicibacterium smegmatis; experiment: Antimycobacterial activity against Mycobacterium smegmatis atR2 assessed as decrease in drug resistance development at 40 nmol/disc after 2 to 3 days by paper disc method; format: functional, organism-based; method in brief: as §1
# [25] = tested on: Mycolicibacterium smegmatis; experiment: Antimycobacterial activity against Mycobacterium smegmatis atR11 assessed as decrease in drug resistance development at 40 nmol/disc after 2 to 3 days by paper disc method; format: functional, organism-based; method in brief: as §1
# [26] = tested on: Mycolicibacterium smegmatis; experiment: Antimycobacterial activity against Mycobacterium smegmatis atR8 assessed as decrease in drug resistance development at 40 nmol/disc after 2 to 3 days by paper disc method; format: functional, organism-based; method in brief: as §2
# [27] = tested on: Mycolicibacterium smegmatis; experiment: Antimycobacterial activity against Mycobacterium smegmatis atR10 assessed as decrease in drug resistance development at 40 nmol/disc after 2 to 3 days by paper disc method; format: functional, organism-based; method in brief: as §1
# [28] = tested on: Mycolicibacterium smegmatis; experiment: Antimycobacterial activity against Mycobacterium smegmatis atR14 assessed as decrease in drug resistance development at 40 nmol/disc after 2 to 3 days by paper disc method; format: functional, organism-based; method in brief: as §1
# [29] = tested on: Mycolicibacterium smegmatis; experiment: Antimycobacterial activity against Mycobacterium smegmatis atR17 assessed as decrease in drug resistance development at 40 nmol/disc after 2 to 3 days by paper disc method; format: functional, organism-based; method in brief: as §1
# [30] = tested on: Mycolicibacterium smegmatis; experiment: Antimycobacterial activity against Mycobacterium smegmatis atR19 assessed as decrease in drug resistance development at 40 nmol/disc after 2 to 3 days by paper disc method; format: functional, organism-based; method in brief: as §1
# [31] = tested on: Mycolicibacterium smegmatis; experiment: Antimycobacterial activity against Mycobacterium smegmatis atR33 assessed as decrease in drug resistance development at 40 nmol/disc after 2 to 3 days by paper disc method; format: functional, organism-based; method in brief: as §1
# [32] = tested on: Mycolicibacterium smegmatis; experiment: Antimycobacterial activity against Mycobacterium smegmatis atR37 assessed as decrease in drug resistance development at 40 nmol/disc after 2 to 3 days by paper disc method; format: functional, organism-based; method in brief: as §2
# [33] = tested on: Mycolicibacterium smegmatis; experiment: Antimycobacterial activity against Mycobacterium smegmatis atR40 assessed as decrease in drug resistance development at 40 nmol/disc after 2 to 3 days by paper disc method; format: functional, organism-based; method in brief: as §2
# [34] = tested on: Mycolicibacterium smegmatis; experiment: Antimycobacterial activity against Mycobacterium smegmatis atR40 assessed as decrease in drug resistance development at 2 ug/disc after 2 to 3 days by paper disc method; format: functional, organism-based; method in brief: as §2
# [35] = tested on: Mycolicibacterium smegmatis; experiment: Antimycobacterial activity against Mycobacterium smegmatis atR2 assessed as decrease in drug resistance development at 2 ug/disc after 2 to 3 days by paper disc method; format: functional, organism-based; method in brief: as §1
# [36] = tested on: Mycolicibacterium smegmatis; experiment: Antimycobacterial activity against Mycobacterium smegmatis atR19 assessed as decrease in drug resistance development at 2 ug/disc after 2 to 3 days by paper disc method; format: functional, organism-based; method in brief: as §1
smiles,measurement,setting,value
C[C@@H](O)[C@H]1C(=O)N2C(C(=O)O)=C(SCCNC=N)C[C@H]12,Activity,[1],inactive
same,Activity,[2],inactive
same,Activity,[3],inactive
same,Activity,[4],inactive
O=C1c2c(O)ccc(O)c2C(=O)c2c(NCCNCCO)ccc(NCCNCCO)c21,Activity,[5],inactive
same,Activity,[6],inactive
Cc1cc(C)n(-c2nnc3ncc(Sc4ccccc4)n3n2)n1,inhibition zone (IZ),[7],11.5 mm
same,MIC,[8],3.1 µM
same,MIC,[9],99 µM
same,MIC,[10],61.8 µM
same,MIC,[11],> 64 µg/mL
same,MIC,[12],> 64 µg/mL
same,MIC,[13],> 64 µg/mL
same,MIC,[14],> 64 µg/mL
same,MIC,[15],> 64 µg/mL
same,MIC,[16],> 64 µg/mL
same,MIC,[17],> 64 µg/mL
same,MIC,[18],> 64 µg/mL
same,MIC,[19],> 64 µg/mL
same,MIC,[20],> 64 µg/mL
same,MIC,[21],> 64 µg/mL
same,MIC,[22],> 64 µg/mL
same,Activity,[23],inactive
same,Activity,[24],inactive
same,Activity,[25],inactive
same,Activity,[26],inactive
same,Activity,[27],inactive
same,Activity,[28],inactive
same,Activity,[29],inactive
same,Activity,[30],inactive
same,Activity,[31],inactive
same,Activity,[32],inactive
same,Activity,[33],inactive
CCC(CCCO)Sc1cnc2nnc(-n3nc(C)cc3C)nn12 (configuration not stated),inhibition zone (IZ),[7],9.3 mm
CC1COc2c(N3CCN(C)CC3)c(F)cc3c(=O)c(C(=O)O)cn1c23 (configuration not stated),Activity,[34],inactive
same,Activity,[35],inactive
same,Activity,[36],inactive
